Measurements taken from ChEMBL document CHEMBL1124344, “5-Piperazinylalkyl-2(3H)-oxazolones with neuroleptic activity” (J Med Chem, 1989).

Legend:
Mus musculus [1] = test: Inhibition of spontaneous motor activity in mice, by administering perorally at a dose of 90 mg/kg; assay type: functional; conditions: route oral
Outline: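 Mice fasted overnight, then dosed orally with compound (weighed as base) suspended in arabic gum, 10 mL/kg, with vehicle controls; 1 h pretreatment for screening tests, 1 or 5 h for others. Groups of five; locomotor activity counted 10 min in photocell activity cage, at least two groups per dose. ED50 = dose giving 50% inhibition versus controls, by probit analysis.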

[2] = Lethal dose in mice (LD50) following i.p. dosing; assay type: toxicity, organism-based; conditions: mouse, in vivo, ip
Outline: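 Acute toxicity tested in mice by the intraperitoneal route. LD50 is the dose killing 50% of treated mice, computed by Finney probit analysis; values are approximate.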

Rattus norvegicus [3] = test: Antagonistic activity against apomorphine-induced stereotypy in rats, by administering perorally at a dose of 90 mg/kg; assay type: functional; conditions: route oral
Outline: (§1)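 Male rats fasted overnight and given oral doses in arabic gum suspension (10 mL/kg) 1 h, or 1 and 5 h, before challenge. Apomorphine 3 mg/kg iv, with stereotypy observed 20 min later. ED50 is the dose inhibiting stereotypy in 50% of rats, per Janssen's method. Parenthetical entries give the maximal dose and percent activity.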

Mus musculus [4] = test: Inhibition of amphetamine-induced hypermobility in mice following p.o. administration.; assay type: functional; conditions: po
Outline: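 Compounds were given orally to male mice (gum arabic suspension, 10 mL/kg, fasted) in groups of five. Amphetamine 4 mg/kg ip followed 30 min later. After another 10 min, motility was recorded for 15 min with a photocell actophotometer. ED50, by probit analysis, is the dose giving 50% reduction against controls.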

Rattus norvegicus [5] = test: Activity to evoke catalepsy in rats, by administering perorally at a dose of 90 mg/kg; assay type: functional; conditions: route oral
Outline: (§2)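 Rats fasted overnight and given oral doses in arabic gum suspension (10 mL/kg), 1 h before screening or 1 and 5 h before profile testing. Forelegs placed on a horizontal bar 7 cm high, three times at 5-min intervals. Immobility of at least 15 s counts as catalepsy. ED50 is the dose giving catalepsy in 50% of rats, by probit analysis. Parenthetical entries give the maximal dose and percent activity.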

Rattus norvegicus [6] = test: Activity to evoke catalepsy in rats, by administering perorally at a dose of 60 mg/kg; assay type: functional; conditions: route oral; outline: as §2
Mus musculus [7] = test: Inhibition of spontaneous motor activity in mice, by administering perorally; assay type: functional; conditions: po
Outline: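 Mice in groups of five were dosed orally with gum arabic suspensions at 10 mL/kg after an overnight fast, with a vehicle control group. Locomotion was counted for 10 min in a photocell activity cage, in at least two groups per dose. ED50, by probit analysis, is the dose giving 50% inhibition against controls.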

Rattus norvegicus [8] = test: Antagonistic activity against apomorphine-induced stereotypy in rats, by administering perorally at a dose of 60 mg/kg; assay type: functional; conditions: route oral; outline: as §1

| Structure (SMILES) | inhibition in vivo at 90 mg/kg (Mus musculus [1]) | LD50 [2] | inhibition in vivo at 90 mg/kg (Rattus norvegicus [3]) | ED50 (Mus musculus [4]) | inhibition in vivo at 90 mg/kg (Rattus norvegicus [5]) | inhibition in vivo at 60 mg/kg (Rattus norvegicus [6]) | ED50 (Mus musculus [7]) | inhibition in vivo at 60 mg/kg (Rattus norvegicus [8]) |
| --- | --- | --- | --- | --- | --- | --- | --- | --- |
| Oc1nc(-c2ccc(F)cc2)c(CCN2CCN(c3cc(Cl)ccc3Cl)CC2)o1 | 45% | 750 mg/kg | 0% | 10 mg/kg | 0% |  |  |  |
| Cc1ccccc1N1CCN(CCc2oc(O)nc2-c2ccc(F)cc2)CC1 |  | 250 mg/kg |  | 8.6 mg/kg |  | 0% | 6.3 mg/kg | 0% |
